DNMT1 inh = blocks human DNA methyltransferase DNMT1. P26358. DNMT1 molecular beacon, Hinp1I cleavage, fluorescence. inhibition (reported as % activation of signal), % at 10 µM. hit rate 0.83% among 360,000. AID 588458
NSD2 HMT inh = inhibitors of human histone methyltransferase NSD2 | NSD2 peptide methylation, AlphaScreen, 120 min | inhibition, % at 12.5 µM | hit rate 0.54% among 310,000 | O96028
CASP6 VEID inh = blocks human caspase-6 cleavage activity. P55212. purified caspase-6, Z-VEID-R110 cleavage fluorescence. inhibition, % at 12.5 µM. hit rate 0.53% among 350,000. AID 686996;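 active means mean inhibition across replicates at least about 35%, with every replicate also reaching that limit, limit read from the data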
HCV NS3 hel inh = HCV NS3 helicase inhibition. NS3 helicase DNA unwinding, Cy5 molecular beacon fluorescence. AID 1800. inhibition, % at 10.9 µM. hit rate 0.56% among 290,000;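 active means inhibition above the mean of all tested compounds plus 3 SD, set per campaign, cut at about 35% in these data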
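Test system: hepatitis C virus NS3 helicase domain fragment enzyme. Also added: annealed dual-labelled DNA beacon duplex, ATP-started. Timing: 60 min unwinding reaction at 25 °C after ATP addition. Technique: Cy5 fluorescence. Measure: % inhibition of unwinding.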
Of the large screens only hits and unclear results are named; the others gave an inactive call. Hits are enriched below; roughly 1.5% of the tested compounds scored in any of these assays. Unless noted, no stated cut-off is given here; in the data, active means inhibition above about 50%; inactive means the rest.

COc1cc(/C=N/NC(=O)Cc2ccccc2)cc([N+](=O)[O-])c1O	none
O=C(c1ccccn1)N1CC(=O)N2[C@@H](CO)[C@@H](c3ccc(C#CCc4ccccc4)cc3)[C@@H]2C1	none (no result: DNMT1 inh, NSD2 HMT inh, HCV NS3 hel inh)
CCC(=O)N(CC)C1=C(O)c2ccccc2C(=O)C1=O	CASP6 VEID inh 40
CC1CCCN(Cc2c(O)ccc3c2O/C(=C\c2ccco2)C3=O)C1 (stereo not drawn)	DNMT1 inh 61
Cc1ccn2c(=O)nc(SCC(=O)N3CCC(C)CC3)nc2c1	CASP6 VEID inh 52 (no result: HCV NS3 hel inh)
Cc1cc2c(cc1C)C(=O)C(Br)=C(N)C2=O	CASP6 VEID inh 74 (no result: HCV NS3 hel inh)
COCC(=O)N1[C@H](CO)[C@@H](c2ccc(-c3cccc(OC)c3)cc2)C12CN(C(C)=O)C2	none (no result: DNMT1 inh, NSD2 HMT inh, HCV NS3 hel inh)
Cc1ccc(S(=O)(=O)N2CCC(C(=O)NCCCN3CCOCC3)CC2)cc1C	CASP6 VEID inh 60 (no result: HCV NS3 hel inh)
Cc1nc(NC(=O)COC(=O)/C=C/c2ccco2)c(Cl)cc1Cl	CASP6 VEID inh 50 (no result: HCV NS3 hel inh)
Cc1ccc(-c2csc(NS(=O)(=O)c3cccc(F)c3)n2)o1	CASP6 VEID inh 41 (no result: HCV NS3 hel inh)
CCc1ccc(C(O)c2ncc(-c3ccc4ccccc4c3)[nH]2)cc1 (stereo not drawn)	DNMT1 inh 61 (no result: HCV NS3 hel inh)
Cc1ccc(S(=O)(=O)N(C)C[C@H]2OCCCC[C@@H](C)Oc3ccc(NS(=O)(=O)c4cn(C)cn4)cc3C(=O)N([C@@H](C)CO)C[C@H]2C)cc1	none (no result: DNMT1 inh, NSD2 HMT inh, HCV NS3 hel inh)
O=C(C[C@@H]1CC[C@@H](NC(=O)C2CC2)[C@@H](CO)O1)NCc1ccncc1	none (no result: DNMT1 inh, NSD2 HMT inh, HCV NS3 hel inh)
COCC(=O)Nc1ccc2c(c1)OC[C@H](C)N(C(=O)c1ccncc1)C[C@@H](C)[C@H](OC)CN(C)C2=O	none (no result: DNMT1 inh, NSD2 HMT inh, HCV NS3 hel inh)
CCn1c(SCC(=O)OCc2ccccc2)nnc1-c1ccco1	CASP6 VEID inh 57
C[C@@H]1CN([C@@H](C)CO)C(=O)c2cc(C#Cc3ccccc3F)cnc2O[C@@H]1CN(C)S(=O)(=O)c1ccccc1F	none (no result: DNMT1 inh, NSD2 HMT inh, HCV NS3 hel inh)
O=C1OC(Nc2cc(Br)cc3cccnc23)c2ccccc21 (stereo not drawn)	NSD2 HMT inh 104, CASP6 VEID inh 40
Cc1ccc(N2CCN(/N=C/c3c(C)nn(-c4ccccc4)c3Cl)CC2)cc1	CASP6 VEID inh 45
S=C1Cc2ccccc2N1	DNMT1 inh 83 (no result: NSD2 HMT inh)
O=C(COC(=O)c1cc([N+](=O)[O-])ccc1NCCO)c1ccc(Cl)cc1	none
Cn1c(SCC(=O)NC2CCCCC2)nnc1-c1ccccn1	CASP6 VEID inh 39
Cc1ccc(S(=O)(=O)N[C@@H]2C=C[C@@H](CC(=O)NC3CCCCC3)O[C@@H]2CO)cc1	none (no result: DNMT1 inh, NSD2 HMT inh, HCV NS3 hel inh)
O=C1C=CC2=C3c4cc(O)c(O)cc4CC3(O)COC2=C1O (stereo not drawn)	DNMT1 inh 91, CASP6 VEID inh 85 (no result: NSD2 HMT inh, HCV NS3 hel inh)
O=C1CC(CC(=O)N/N=C/c2ccccc2[N+](=O)[O-])=NN1	none (no result: CASP6 VEID inh)
Cc1cc(NS(=O)(=O)c2ccc(Nc3nc(-c4sc(N)nc4C)cs3)cc2)no1	DNMT1 inh 86 (no result: NSD2 HMT inh, CASP6 VEID inh)
C[C@H](CO)N1C[C@H](C)[C@H](CN(C)Cc2ccc3c(c2)OCO3)OCCCC[C@H](C)Oc2ccc(NS(=O)(=O)c3ccc(Cl)cc3)cc2C1=O	none (no result: DNMT1 inh, NSD2 HMT inh, HCV NS3 hel inh)
Cc1cc(C)cc(NCc2cc3c(cc2[N+](=O)[O-])OCO3)c1	none (no result: CASP6 VEID inh)
CCOC(=O)c1c(NC(=O)C2CC(Cl)=CCC2C(=O)O)sc2c1CC(C)(C)OC2 (stereo not drawn)	CASP6 VEID inh 43
Cc1ccccc1S(=O)(=O)N1CC[C@@H]2[C@H]1c1cc(C#Cc3ccccc3)ccc1N[C@@H]2CO	none (no result: DNMT1 inh, NSD2 HMT inh, HCV NS3 hel inh)
C[C@@H]1CN([C@@H](C)CO)C(=O)c2cc(-c3ccccc3F)cnc2O[C@H]1CN(C)Cc1cccc(C(=O)O)c1	none (no result: DNMT1 inh, NSD2 HMT inh, HCV NS3 hel inh)
Cn1c(SCC(=O)NC2CCCC2)nnc1-c1ccccn1	none
O=C(Nc1nnc(Cc2c[nH]c3ccccc23)s1)c1ccc(Cl)cc1Cl	CASP6 VEID inh 58
C[C@@H]1CN([C@@H](C)CO)C(=O)c2cc(NS(=O)(=O)c3cn(C)cn3)ccc2O[C@@H](C)CCCCO[C@@H]1CN(C)Cc1ccc(C(F)(F)F)cc1	none (no result: DNMT1 inh, NSD2 HMT inh, HCV NS3 hel inh)
Cc1ccc(-n2c(SCC(=O)O)nc3sc4c(c3c2=O)CCCC4)cc1	none
O=C(CSc1nc(O)c(Cc2ccccc2)c(=O)[nH]1)Nc1nnc(SCc2ccccc2)s1	CASP6 VEID inh 51
O=C(C[C@@H]1CC[C@H](NC(=O)c2cccc(F)c2)[C@H](CO)O1)NCc1ccc(Oc2ccccc2)cc1	none (no result: DNMT1 inh, NSD2 HMT inh, HCV NS3 hel inh)
O=C(COC(=O)/C=C/c1ccco1)Nc1ncc(Cl)cc1Cl	CASP6 VEID inh 44
COc1cc(/C=C(\C#N)C(=O)c2ccc(O)c(O)c2)cc(I)c1O	CASP6 VEID inh 63 (no result: NSD2 HMT inh, HCV NS3 hel inh)
CO[C@@H]1CN(C)C(=O)c2ccc(NS(=O)(=O)c3ccc(F)cc3)cc2OC[C@@H](C)NC[C@@H]1C	none (no result: DNMT1 inh, NSD2 HMT inh, HCV NS3 hel inh)

Bioassay records from PubChem BioAssay.
